Values belong to the compound of their own block, whether it stands above or below them.
Experiments:
[1] = tested on: Panel ovarian (Carcinoma cell lines); test: Antiproliferative activity against human Panel ovarian (7 Carcinoma cell lines) assessed as reduction in mean cell growth; type: functional
Method in brief: (§1)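 NCI five-dose testing across the 58-line panel gives GI50, TGI and LC50 for each line. Subpanel lines report mean GI50 for each of the nine cancer types.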

PC-3 [2] = test: Antiproliferative activity against human PC-3 cells assessed as reduction in cell growth; type: functional; method in brief: as §1
[3] = tested on: Panel prostate (Carcinoma cell lines); test: Antiproliferative activity against human Panel prostate (2 Carcinoma cell lines) assessed as reduction in mean cell growth; type: functional; method in brief: as §1
[4] = tested on: Panel CNS (Carcinoma cell lines); test: Antiproliferative activity against human Panel CNS (6 Carcinoma cell lines) assessed as reduction in mean cell growth; type: functional; method in brief: as §1
[5] = tested on: Panel colon (Carcinoma cell lines); test: Antiproliferative activity against human Panel colon (7 Carcinoma cell lines) assessed as reduction in mean cell growth; type: functional; method in brief: as §1
COLO 205 [6] = test: Antiproliferative activity against human COLO 205 cells assessed as total growth inhibition; type: functional; method in brief: as §1
HCT-15 [7] = test: Antiproliferative activity against human HCT-15 cells assessed as total growth inhibition; type: functional; method in brief: as §1
K562 [8] = test: Antiproliferative activity against human K562 cells assessed as total growth inhibition; type: functional; method in brief: as §1
MDA-MB-468 [9] = test: Antiproliferative activity against human MDA-MB-468 cells assessed as reduction in cell growth; type: functional; method in brief: as §1
[10] = tested on: Panel leukemia (Carcinoma cell lines); test: Antiproliferative activity against human Panel leukemia (5 Carcinoma cell lines) assessed as reduction in mean cell growth; type: functional; method in brief: as §1
[11] = Antiproliferative activity against human Panel non-small cell lung cancer (8 Carcinoma cell lines) assessed as reduction in mean cell growth; type: functional; settings: Non-small cell lung cancer cell line; method in brief: as §1
SNB-75 [12] = test: Antiproliferative activity against human SNB-75 cells assessed as reduction in cell growth; type: functional; method in brief: as §1
COLO 205 [13] = test: Antiproliferative activity against human COLO 205 cells assessed as reduction in cell growth; type: functional; method in brief: as §1
RXF 393 [14] = test: Antiproliferative activity against human RXF 393 cells assessed as reduction in cell growth; type: functional; method in brief: as §1
SNB-75 [15] = test: Cytotoxicity against human SNB-75 cells; type: functional; settings: read-out: LC50 (the source's name)
Method in brief: (§2)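 Run in the US NCI 58-cell-line screen covering nine cancer types (leukemia, NSCLC, colon, CNS, melanoma, ovarian, renal, prostate, breast). Five-dose mode gave GI50, TGI and LC50 values for each cell line. In the single-dose pre-screen, % inhibition was taken as 100 minus growth percentage.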

K562 [16] = test: Cytotoxicity against human k562 cells; type: functional; settings: read-out: LC50 (the source's name); method in brief: as §2
K562 [17] = test: Antiproliferative activity against human K562 cells assessed as reduction in cell growth; type: functional; method in brief: as §1
NCI/ADR-RES [18] = test: Antiproliferative activity against human NCI/ADR-RES cells assessed as total growth inhibition; type: functional; method in brief: as §1
HCT-15 [19] = test: Cytotoxicity against human HCT-15 cells; type: functional; settings: read-out: LC50 (the source's name); method in brief: as §2
[20] = tested on: Panel breast (Carcinoma cell lines); test: Antiproliferative activity against human Panel breast (6 Carcinoma cell lines) assessed as reduction in mean cell growth; type: functional; method in brief: as §1
RXF 393 [21] = test: Antiproliferative activity against human RXF 393 cells assessed as total growth inhibition; type: functional; method in brief: as §1
[22] = tested on: Panel melanoma (Carcinoma cell lines); test: Antiproliferative activity against human Panel melanoma (9 Carcinoma cell lines) assessed as reduction in mean cell growth; type: functional; method in brief: as §1
MDA-MB-468 [23] = test: Cytotoxicity against human MDA-MB-468 cells; type: functional; settings: read-out: LC50 (the source's name); method in brief: as §2
[24] = tested on: Panel renal (Carcinoma cell lines); test: Antiproliferative activity against human Panel renal (8 Carcinoma cell lines) assessed as reduction in mean cell growth; type: functional; method in brief: as §1
[25] = Antiproliferative activity against human Panel NCI-58 (58 Carcinoma cell lines) assessed as reduction in mean cell growth at 10 uM; type: functional; set-up: scale not given: the % may be the effect or the level left
Method in brief: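 NCI 58-cell-line screen covering leukemia, NSCLC, colon, CNS, melanoma, ovarian, renal, prostate and breast lines. Compounds given once at […] (micromolar per the line). Percent inhibition taken as 100 minus growth percent. Panel line reports the mean over all 58 lines.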

NCI/ADR-RES [26] = test: Cytotoxicity against human NCI/ADR-RES cells; type: functional; method in brief: as §2
SK-MEL-5 [27] = test: Antiproliferative activity against human SK-MEL-5 cells assessed as reduction in cell growth; type: functional; method in brief: as §1
[28] = target: Serine/threonine-protein kinase B-raf (Homo sapiens) (UniProt P15056); test: Inhibition of B-RAF (unknown origin) at 10 uM using […] as substrate incubated for 40 mins in presence of [gamma33P]ATP by scintillation counting based hotspot kinase assay relative to control
Chain of Serine/threonine-protein kinase B-raf (Homo sapiens) (P15056 whole entry): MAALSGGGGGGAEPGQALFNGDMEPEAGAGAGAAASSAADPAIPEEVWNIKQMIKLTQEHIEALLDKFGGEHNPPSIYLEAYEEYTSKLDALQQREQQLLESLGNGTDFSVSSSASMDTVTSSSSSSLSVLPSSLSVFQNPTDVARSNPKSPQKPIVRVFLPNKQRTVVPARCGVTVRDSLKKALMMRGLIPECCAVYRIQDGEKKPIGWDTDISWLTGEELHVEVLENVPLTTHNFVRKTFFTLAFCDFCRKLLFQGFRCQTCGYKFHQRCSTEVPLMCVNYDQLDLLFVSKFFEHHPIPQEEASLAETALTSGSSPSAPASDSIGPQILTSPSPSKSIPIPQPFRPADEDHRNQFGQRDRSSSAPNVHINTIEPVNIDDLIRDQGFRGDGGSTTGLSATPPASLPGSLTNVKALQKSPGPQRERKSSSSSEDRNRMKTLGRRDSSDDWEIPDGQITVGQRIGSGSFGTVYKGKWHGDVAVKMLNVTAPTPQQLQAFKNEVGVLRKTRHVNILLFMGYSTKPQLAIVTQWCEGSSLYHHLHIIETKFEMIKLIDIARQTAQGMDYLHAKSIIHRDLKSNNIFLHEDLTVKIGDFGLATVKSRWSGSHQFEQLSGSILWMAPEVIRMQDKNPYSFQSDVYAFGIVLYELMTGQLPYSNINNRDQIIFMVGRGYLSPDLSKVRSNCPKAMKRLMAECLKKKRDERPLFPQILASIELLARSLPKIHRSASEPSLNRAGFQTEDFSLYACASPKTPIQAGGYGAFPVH

Homo sapiens = organism: Homo sapiens; test: Inhibition of ABL […] mutant (unknown origin) at 10 uM using […] as substrate incubated for 40 mins in presence of [gamma33P]ATP by scintillation counting based hotspot kinase assay relative to control
L132 = test: Cytotoxicity against human L132 cells assessed as reduction in cell growth at 31.3 to 100 uM relative to control; type: toxicity, cell-based; set-up: scale not given: the % may be the effect or the level left; settings: l132, 100 µM, dose 31.3-100 µM
[29] = target: Epidermal growth factor receptor (Homo sapiens) (UniProt P00533); test: Inhibition of EGFR (unknown origin) at 10 uM using […] as substrate incubated for 40 mins in presence of [gamma33P]ATP by scintillation counting based hotspot kinase assay relative to control
Chain of Epidermal growth factor receptor (Homo sapiens) (P00533 whole entry): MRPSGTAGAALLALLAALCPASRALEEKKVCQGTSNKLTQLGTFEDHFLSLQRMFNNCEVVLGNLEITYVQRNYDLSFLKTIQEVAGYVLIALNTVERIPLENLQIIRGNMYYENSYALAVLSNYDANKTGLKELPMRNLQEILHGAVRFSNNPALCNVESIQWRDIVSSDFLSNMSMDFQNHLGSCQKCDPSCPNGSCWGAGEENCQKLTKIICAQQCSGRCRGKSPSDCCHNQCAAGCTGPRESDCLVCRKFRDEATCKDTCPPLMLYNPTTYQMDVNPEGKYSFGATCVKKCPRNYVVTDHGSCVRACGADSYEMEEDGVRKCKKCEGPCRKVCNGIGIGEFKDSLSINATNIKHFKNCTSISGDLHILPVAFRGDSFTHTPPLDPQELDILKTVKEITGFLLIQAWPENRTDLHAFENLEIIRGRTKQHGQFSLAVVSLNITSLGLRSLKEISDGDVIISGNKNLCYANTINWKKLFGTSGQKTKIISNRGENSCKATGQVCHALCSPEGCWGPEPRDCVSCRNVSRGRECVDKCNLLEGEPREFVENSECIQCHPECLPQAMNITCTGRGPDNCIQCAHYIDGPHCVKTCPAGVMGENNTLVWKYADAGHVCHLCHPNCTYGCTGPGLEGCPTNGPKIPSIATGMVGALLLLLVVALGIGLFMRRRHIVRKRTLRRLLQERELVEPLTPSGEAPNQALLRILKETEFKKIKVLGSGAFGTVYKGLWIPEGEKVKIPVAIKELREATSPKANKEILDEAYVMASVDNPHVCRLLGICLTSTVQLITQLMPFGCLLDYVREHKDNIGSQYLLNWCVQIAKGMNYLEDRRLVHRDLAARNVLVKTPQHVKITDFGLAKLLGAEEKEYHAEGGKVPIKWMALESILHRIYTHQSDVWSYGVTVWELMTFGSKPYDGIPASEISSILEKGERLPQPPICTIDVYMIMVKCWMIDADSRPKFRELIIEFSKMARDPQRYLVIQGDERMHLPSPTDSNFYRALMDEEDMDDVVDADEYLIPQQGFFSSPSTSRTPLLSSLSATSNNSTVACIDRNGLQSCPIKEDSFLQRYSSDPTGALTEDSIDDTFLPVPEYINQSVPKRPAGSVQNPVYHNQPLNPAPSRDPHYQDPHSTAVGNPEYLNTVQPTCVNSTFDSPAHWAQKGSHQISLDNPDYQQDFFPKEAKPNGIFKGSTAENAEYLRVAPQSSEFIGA

PC-3 [30] = test: Antiproliferative activity against human PC-3 cells assessed as total growth inhibition; type: functional; method in brief: as §1
NCI/ADR-RES [31] = test: Antiproliferative activity against human NCI/ADR-RES cells assessed as reduction in cell growth; type: functional; method in brief: as §1
HOP-92 [32] = test: Cytotoxicity against human HOP-92 cells; type: functional; method in brief: as §2
[33] = tested on: Serine/threonine-protein kinase B-raf (Homo sapiens), P15056 [V600E]; test: Inhibition of B-RAF V600E mutant (unknown origin) at 10 uM using […] as substrate incubated for 40 mins in presence of [gamma33P]ATP by scintillation counting based hotspot kinase assay relative to control
Chain of Serine/threonine-protein kinase B-raf (Homo sapiens), P15056 [V600E] (P15056 whole entry V600E): as the sequence (P15056 whole entry) above, with V600E counted along it

MDA-MB-468 [34] = test: Antiproliferative activity against human MDA-MB-468 cells assessed as total growth inhibition; type: functional; method in brief: as §1
PC-3 [35] = test: Cytotoxicity against human PC-3 cells; type: functional; method in brief: as §2
SNB-75 [36] = test: Antiproliferative activity against human SNB-75 cells assessed as total growth inhibition; type: functional; method in brief: as §1
SK-MEL-5 [37] = test: Cytotoxicity against human SK-MEL-5 cells; type: functional; method in brief: as §2
SK-MEL-5 [38] = test: Antiproliferative activity against human SK-MEL-5 cells assessed as total growth inhibition; type: functional; method in brief: as §1
[39] = target: RAF proto-oncogene serine/threonine-protein kinase (Homo sapiens, UniProt P04049); test: Inhibition of RAF1 (unknown origin) at 10 uM using […] as substrate incubated for 40 mins in presence of [gamma33P]ATP by scintillation counting based hotspot kinase assay relative to control
Chain of RAF proto-oncogene serine/threonine-protein kinase (P04049 whole entry): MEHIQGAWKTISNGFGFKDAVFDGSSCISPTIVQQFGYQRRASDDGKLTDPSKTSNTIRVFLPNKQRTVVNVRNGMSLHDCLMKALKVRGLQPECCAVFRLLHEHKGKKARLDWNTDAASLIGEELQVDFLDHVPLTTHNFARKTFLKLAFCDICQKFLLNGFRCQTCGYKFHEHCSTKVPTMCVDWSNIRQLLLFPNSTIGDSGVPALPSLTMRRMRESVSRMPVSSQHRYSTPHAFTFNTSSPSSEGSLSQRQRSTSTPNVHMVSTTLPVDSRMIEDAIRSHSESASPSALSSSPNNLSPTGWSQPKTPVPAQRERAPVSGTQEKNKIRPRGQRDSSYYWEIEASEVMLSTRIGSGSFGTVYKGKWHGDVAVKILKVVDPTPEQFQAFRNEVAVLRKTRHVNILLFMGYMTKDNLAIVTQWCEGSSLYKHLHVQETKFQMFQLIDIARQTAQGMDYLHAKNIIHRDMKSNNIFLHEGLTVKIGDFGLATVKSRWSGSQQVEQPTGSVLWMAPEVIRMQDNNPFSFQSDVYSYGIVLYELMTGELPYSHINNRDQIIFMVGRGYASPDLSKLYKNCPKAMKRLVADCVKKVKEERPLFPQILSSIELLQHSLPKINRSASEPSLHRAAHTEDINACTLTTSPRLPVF

RXF 393 [40] = test: Cytotoxicity against human RXF 393 cells; type: functional; method in brief: as §2
COLO 205 [41] = test: Cytotoxicity against human COLO 205 cells; type: functional; method in brief: as §2
HOP-92 [42] = test: Antiproliferative activity against human HOP-92 cells assessed as reduction in cell growth; type: functional; method in brief: as §1
[43] = target: Mitogen-activated protein kinase 14 (Homo sapiens) (UniProt Q16539); test: Inhibition of MAPK14 (p38 alpha) (unknown origin) at 10 uM using […] as substrate incubated for 40 mins in presence of [gamma33P]ATP by scintillation counting based hotspot kinase assay relative to control
Chain of Mitogen-activated protein kinase 14 (Homo sapiens) (Q16539 whole entry): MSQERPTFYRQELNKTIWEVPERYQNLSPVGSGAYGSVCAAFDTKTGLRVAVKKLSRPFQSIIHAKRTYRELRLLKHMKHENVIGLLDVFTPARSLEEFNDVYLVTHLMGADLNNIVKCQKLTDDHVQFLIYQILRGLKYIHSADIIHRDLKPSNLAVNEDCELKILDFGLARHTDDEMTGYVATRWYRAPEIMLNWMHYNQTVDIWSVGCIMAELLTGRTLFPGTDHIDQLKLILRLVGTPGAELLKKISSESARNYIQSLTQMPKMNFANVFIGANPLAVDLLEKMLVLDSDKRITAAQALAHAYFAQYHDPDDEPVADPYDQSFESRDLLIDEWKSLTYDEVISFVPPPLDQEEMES

[44] = target: Tyrosine-protein kinase ABL1 (Homo sapiens) (UniProt P00519); test: Inhibition of ABL (unknown origin) at 10 uM using […] as substrate incubated for 40 mins in presence of [gamma33P]ATP by scintillation counting based hotspot kinase assay relative to control
Chain of Tyrosine-protein kinase ABL1 (Homo sapiens) (P00519 whole entry): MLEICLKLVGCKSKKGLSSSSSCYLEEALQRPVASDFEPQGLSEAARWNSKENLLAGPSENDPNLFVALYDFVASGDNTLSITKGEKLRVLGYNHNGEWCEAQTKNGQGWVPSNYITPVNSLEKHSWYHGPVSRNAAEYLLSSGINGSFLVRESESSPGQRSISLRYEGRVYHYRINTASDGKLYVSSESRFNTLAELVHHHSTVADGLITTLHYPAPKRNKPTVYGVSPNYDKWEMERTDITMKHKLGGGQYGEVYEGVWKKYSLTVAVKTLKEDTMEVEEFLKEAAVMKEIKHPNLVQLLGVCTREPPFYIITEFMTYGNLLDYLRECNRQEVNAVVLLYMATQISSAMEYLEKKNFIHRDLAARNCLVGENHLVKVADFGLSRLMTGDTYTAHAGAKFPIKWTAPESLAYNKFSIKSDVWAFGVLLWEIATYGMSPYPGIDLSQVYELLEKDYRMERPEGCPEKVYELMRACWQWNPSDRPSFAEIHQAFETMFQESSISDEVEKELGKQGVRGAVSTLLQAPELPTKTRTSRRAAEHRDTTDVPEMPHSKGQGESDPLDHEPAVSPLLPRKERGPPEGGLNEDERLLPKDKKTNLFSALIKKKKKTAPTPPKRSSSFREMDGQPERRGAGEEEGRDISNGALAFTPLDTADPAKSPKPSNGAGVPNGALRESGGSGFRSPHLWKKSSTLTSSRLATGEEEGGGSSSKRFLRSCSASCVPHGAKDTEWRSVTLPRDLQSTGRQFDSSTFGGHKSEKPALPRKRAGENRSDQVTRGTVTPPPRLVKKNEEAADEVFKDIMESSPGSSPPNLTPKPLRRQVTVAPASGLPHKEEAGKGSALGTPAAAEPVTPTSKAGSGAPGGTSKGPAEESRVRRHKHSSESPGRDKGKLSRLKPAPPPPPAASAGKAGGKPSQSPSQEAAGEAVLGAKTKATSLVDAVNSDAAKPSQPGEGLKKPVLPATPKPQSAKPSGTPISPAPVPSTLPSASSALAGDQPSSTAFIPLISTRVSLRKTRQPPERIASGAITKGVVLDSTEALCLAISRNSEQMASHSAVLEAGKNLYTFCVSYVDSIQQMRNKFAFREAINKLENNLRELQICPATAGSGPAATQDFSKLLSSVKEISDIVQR

HOP-92 [45] = test: Antiproliferative activity against human HOP-92 cells assessed as total growth inhibition; type: functional; method in brief: as §1
HCT-15 [46] = test: Antiproliferative activity against human HCT-15 cells assessed as reduction in cell growth; type: functional; method in brief: as §1

Structure (SMILES): CNC(=O)c1cc(Oc2ccc(NC(=O)Nc3ccc(Cl)c(C(F)(F)F)c3)cc2)ccn1 [SORAFENIB]
GI50 [1]: 2.88 µM | GI50 (PC-3 [2]): 1.99 µM | GI50 [3]: 2.58 µM | GI50 [4]: 2.33 µM | GI50 [5]: 2.19 µM | TGI (COLO 205 [6]): 5.01 µM | TGI (HCT-15 [7]): 10 µM | TGI (K562 [8]): 100 µM | GI50 (MDA-MB-468 [9]): 1.99 µM | GI50 [10]: 2.43 µM | GI50 [11]: 2.25 µM | GI50 (SNB-75 [12]): 3.16 µM | GI50 (COLO 205 [13]): 1.99 µM | GI50 (RXF 393 [14]): 2.51 µM | CC50 (SNB-75 [15]): 7.94 µM | CC50 (K562 [16]): 100 µM | GI50 (K562 [17]): 3.16 µM | TGI (NCI/ADR-RES [18]): 15.8 µM | CC50 (HCT-15 [19]): 50.1 µM | GI50 [20]: 2.17 µM | TGI (RXF 393 [21]): 10 µM | GI50 [22]: 1.87 µM | CC50 (MDA-MB-468 [23]): 50.1 µM | GI50 [24]: 2.94 µM

GI50 [1]: 4.72 µM | GI50 [3]: 5.95 µM | GI50 [4]: 7.19 µM | GI50 [5]: 3.73 µM | GI50 [10]: 3.4 µM | GI50 [20]: 3.35 µM | GI50 [22]: 4.15 µM | GI50 [24]: 4.63 µM
Structure (SMILES): COc1cccc(-c2nn(-c3ccccc3)cc2-c2ccnc(NCCNC(=O)Nc3ccc(Cl)c(Cl)c3)c2)c1
Activity [25]: >80% | GI50 [11]: 3.02 µM

Structure (SMILES): O=C(NCCCNc1cc(-c2cn(-c3ccccc3)nc2-c2cccc(O)c2)ccn1)c1ccc(F)cc1
Activity [25]: >80% | LC50 (NCI/ADR-RES [26]): 29.7 µM | GI50 (SK-MEL-5 [27]): 1.61 µM | inhibition [28]: 22.5% | inhibition (Homo sapiens): 14.6% | GI50 [1]: 3.46 µM | Activity (L132): 50% | GI50 (PC-3 [2]): 2.81 µM | GI50 [3]: 3.72 µM | GI50 [4]: 3.29 µM | inhibition [29]: 15.7% | TGI (PC-3 [30]): 5.24 µM | GI50 (NCI/ADR-RES [31]): 2.2 µM | GI50 [5]: 2.16 µM | LC50 (HOP-92 [32]): 7.38 µM | TGI (COLO 205 [6]): 3.78 µM | TGI (HCT-15 [7]): 3.71 µM | TGI (K562 [8]): 4.83 µM | GI50 (MDA-MB-468 [9]): 1.59 µM | GI50 [10]: 1.98 µM | inhibition [33]: 40.1% | GI50 [11]: 3.12 µM | TGI (MDA-MB-468 [34]): 3.43 µM | LC50 (PC-3 [35]): 44.3 µM | GI50 (SNB-75 [12]): 5.19 µM | GI50 (COLO 205 [13]): 1.6 µM | GI50 (RXF 393 [14]): 1.63 µM | CC50 (SNB-75 [15]): 74 µM | CC50 (K562 [16]): 100 µM | GI50 (K562 [17]): 1.93 µM | TGI (NCI/ADR-RES [18]): 5.82 µM | TGI (SNB-75 [36]): 12.5 µM | LC50 (SK-MEL-5 [37]): 5.72 µM | TGI (SK-MEL-5 [38]): 3.15 µM | CC50 (HCT-15 [19]): 8.09 µM | inhibition [39]: 36.4% | LC50 (RXF 393 [40]): 5.99 µM | LC50 (lethal concentration 50%) (COLO 205 [41]): 7.6 µM | GI50 (HOP-92 [42]): 2.13 µM | GI50 [20]: 1.89 µM | inhibition [43]: 66.6% | inhibition [44]: 16.1% | TGI (RXF 393 [21]): 3.03 µM | TGI (HOP-92 [45]): 3.28 µM | GI50 (HCT-15 [46]): 1.77 µM | GI50 [22]: 1.91 µM | CC50 (MDA-MB-468 [23]): 6.92 µM | GI50 [24]: 2.84 µM

— ChEMBL document CHEMBL5257027 (Eur J Med Chem, 2016)
